Legend:
[1] = molecular target: Muscarinic acetylcholine receptor M3 (Homo sapiens, UniProt P20309); experiment: biochemical; format: cell-based, CHO
[2] = molecular target: T1, Muscarinic acetylcholine receptor M1 (Homo sapiens, UniProt P11229); experiment: biochemical; format: cell-based, CHO
T1 sequence (P11229 whole entry): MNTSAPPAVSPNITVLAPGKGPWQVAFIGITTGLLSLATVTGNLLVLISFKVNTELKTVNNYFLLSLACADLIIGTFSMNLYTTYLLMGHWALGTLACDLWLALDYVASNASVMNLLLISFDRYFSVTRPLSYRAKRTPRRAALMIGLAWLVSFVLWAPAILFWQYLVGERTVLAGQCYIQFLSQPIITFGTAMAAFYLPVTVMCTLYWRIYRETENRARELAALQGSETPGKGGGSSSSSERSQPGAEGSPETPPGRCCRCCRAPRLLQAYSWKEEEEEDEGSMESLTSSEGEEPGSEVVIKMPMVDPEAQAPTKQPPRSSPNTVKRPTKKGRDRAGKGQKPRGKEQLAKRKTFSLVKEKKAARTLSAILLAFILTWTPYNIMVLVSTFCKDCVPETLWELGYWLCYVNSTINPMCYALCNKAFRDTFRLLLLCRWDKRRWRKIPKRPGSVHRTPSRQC

[3] = molecular target: T2, Muscarinic acetylcholine receptor M4 (Homo sapiens, UniProt P08173); experiment: Binding affinity (Ki) against binding of [3H]NMS using membranes from CHO cells expressing cloned human Muscarinic acetylcholine receptor M4; format: cell membranes
T2 sequence (P08173 whole entry): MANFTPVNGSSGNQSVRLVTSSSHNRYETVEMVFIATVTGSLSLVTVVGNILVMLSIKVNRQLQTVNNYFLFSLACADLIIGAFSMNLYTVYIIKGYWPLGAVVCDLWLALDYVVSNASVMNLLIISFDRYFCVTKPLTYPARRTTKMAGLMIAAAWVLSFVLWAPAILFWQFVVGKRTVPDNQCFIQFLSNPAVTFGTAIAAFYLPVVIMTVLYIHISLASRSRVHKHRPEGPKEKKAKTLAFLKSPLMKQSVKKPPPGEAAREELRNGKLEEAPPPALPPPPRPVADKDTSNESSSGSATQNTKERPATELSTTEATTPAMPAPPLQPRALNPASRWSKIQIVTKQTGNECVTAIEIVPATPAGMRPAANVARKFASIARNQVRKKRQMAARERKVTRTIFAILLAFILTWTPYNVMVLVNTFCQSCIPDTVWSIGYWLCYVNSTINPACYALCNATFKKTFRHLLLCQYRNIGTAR

[4] = molecular target: T3, Muscarinic acetylcholine receptor M5 (Homo sapiens, UniProt P08912); experiment: Binding affinity (Ki) against binding of [3H]NMS using membranes from CHO cells expressing cloned human Muscarinic acetylcholine receptor M5; format: cell membranes
T3 sequence (P08912 whole entry): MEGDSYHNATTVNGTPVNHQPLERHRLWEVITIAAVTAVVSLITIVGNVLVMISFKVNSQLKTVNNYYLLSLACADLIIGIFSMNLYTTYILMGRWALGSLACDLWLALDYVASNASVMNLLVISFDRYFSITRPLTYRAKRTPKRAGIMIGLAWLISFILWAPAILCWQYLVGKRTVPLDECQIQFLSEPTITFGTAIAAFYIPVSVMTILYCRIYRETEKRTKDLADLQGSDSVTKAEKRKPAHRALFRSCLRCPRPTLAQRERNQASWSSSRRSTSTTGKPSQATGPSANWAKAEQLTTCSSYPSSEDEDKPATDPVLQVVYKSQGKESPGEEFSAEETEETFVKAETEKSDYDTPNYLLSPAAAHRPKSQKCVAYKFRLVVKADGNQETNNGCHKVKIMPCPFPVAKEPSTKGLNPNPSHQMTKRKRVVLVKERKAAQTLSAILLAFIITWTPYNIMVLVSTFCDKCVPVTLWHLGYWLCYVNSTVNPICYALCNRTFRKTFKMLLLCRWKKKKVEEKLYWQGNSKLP

[5] = molecular target: T4, Muscarinic acetylcholine receptor M2 (Homo sapiens, UniProt P08172); experiment: Binding affinity (Ki) against binding of [3H]NMS to membranes from CHO cells expressing cloned human Muscarinic acetylcholine receptor M2; format: cell membranes
T4 sequence (P08172 whole entry): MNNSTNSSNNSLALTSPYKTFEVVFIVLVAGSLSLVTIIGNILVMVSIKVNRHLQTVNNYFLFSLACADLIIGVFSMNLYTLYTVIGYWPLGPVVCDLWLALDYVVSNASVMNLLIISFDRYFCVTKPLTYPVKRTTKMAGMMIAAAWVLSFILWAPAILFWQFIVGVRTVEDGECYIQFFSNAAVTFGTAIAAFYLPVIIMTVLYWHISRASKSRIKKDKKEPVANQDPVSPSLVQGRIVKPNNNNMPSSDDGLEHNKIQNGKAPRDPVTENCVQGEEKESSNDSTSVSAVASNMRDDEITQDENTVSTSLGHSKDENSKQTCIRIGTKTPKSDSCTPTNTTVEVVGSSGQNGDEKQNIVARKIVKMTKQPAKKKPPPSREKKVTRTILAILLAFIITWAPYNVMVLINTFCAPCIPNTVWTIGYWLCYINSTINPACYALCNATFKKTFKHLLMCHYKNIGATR

Homo sapiens [6] = species: Homo sapiens; experiment: Selectivity ratio (m4/m3)
Outline: (§1)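 Binding affinities (Ki) were measured at each of the five muscarinic receptor subtypes (m1–m5), with the m3 receptor being human and expressed in CHO cells. The ratio compares the m4 or m5 Ki with the m3 Ki. Values are the mean of two or more independent assays.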

Homo sapiens [7] = species: Homo sapiens; experiment: Selectivity ratio (m5/m3)
Outline: as §1

Rattus norvegicus [8] = experiment: 50% in vivo effective dose that inhibits ACh-induced pressor response (M1) in rat assay systems after intravenous administration was reported; format: functional
Rattus norvegicus [9] = experiment: 50% in vivo effective dose that inhibits ACh-induced bronchoconstriction (M3) in rat assay systems after intravenous administration was reported; format: functional
Rattus norvegicus [10] = experiment: 50% in vivo effective dose that inhibits Ach-induced bradycardia (M2) in rat assay systems after intravenous administration was reported; format: functional

Muscarinic acetylcholine receptor M3, sequence (P20309 whole entry): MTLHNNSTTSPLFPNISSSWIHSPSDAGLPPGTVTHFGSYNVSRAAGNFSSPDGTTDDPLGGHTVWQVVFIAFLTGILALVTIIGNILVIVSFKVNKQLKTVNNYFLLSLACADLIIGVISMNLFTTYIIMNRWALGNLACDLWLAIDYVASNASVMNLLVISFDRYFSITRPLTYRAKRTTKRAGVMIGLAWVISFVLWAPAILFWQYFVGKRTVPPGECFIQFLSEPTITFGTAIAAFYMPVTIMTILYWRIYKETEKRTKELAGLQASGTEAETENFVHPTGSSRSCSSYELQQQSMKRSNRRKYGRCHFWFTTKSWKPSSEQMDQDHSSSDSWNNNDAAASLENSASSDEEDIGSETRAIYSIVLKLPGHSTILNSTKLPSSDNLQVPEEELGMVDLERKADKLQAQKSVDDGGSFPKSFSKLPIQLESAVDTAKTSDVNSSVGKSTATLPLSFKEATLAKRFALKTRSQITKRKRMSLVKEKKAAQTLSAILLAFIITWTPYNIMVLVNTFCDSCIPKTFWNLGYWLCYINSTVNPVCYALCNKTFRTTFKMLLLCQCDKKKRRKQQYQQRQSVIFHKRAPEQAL

| Structure (SMILES) | Ki [1] [µM] | Ki [2] [µM] | Ki [3] [µM] | Ki [4] [µM] | Ki [5] [µM] | Selectivity (Homo sapiens [6]) | Selectivity (Homo sapiens [7]) | ED50 (Rattus norvegicus [8]) [mg/kg] | ED50 (Rattus norvegicus [9]) [mg/kg] | ED50 (Rattus norvegicus [10]) [mg/kg] |
| --- | --- | --- | --- | --- | --- | --- | --- | --- | --- | --- |
| O=C(CCCNC(=O)CNC(=O)CC(c1ccccc1)(c1ccccc1)c1ccccc1)NCC1CCCN(CC2CCCCC2)C1 (configuration not stated) | 0.0033 | 0.3 | 0.074 | 1.1 | 0.27 | 22 | 320 |  |  |  |
| O=C(CCCCCNC(=O)CC(c1ccccc1)(c1ccccc1)c1ccccc1)NC[C@H]1CCCN(CC2CCCCC2)C1 | 0.001 | 0.11 | 0.03 | 0.21 | 0.072 | 30 | 200 |  |  |  |
| O=C(CCNC(=O)[C@@H]1CCCN1C(=O)CC(c1ccccc1)(c1ccccc1)c1ccccc1)NC[C@H]1CCCN(CC2CCCCC2)C1 | 0.00027 | 0.15 | 0.011 | 0.058 | 0.012 | 42 | 210 |  |  |  |
| O=C(CCNC(=O)CNC(=O)CC(c1ccccc1)(c1ccccc1)c1ccccc1)NC[C@H]1CCCN(CC2CCCCC2)C1 | 0.00031 | 0.12 | 0.014 | 0.037 | 0.03 | 45 | 120 | > 3 | 0.015 | 1.55 |
| O=C(NC[C@H]1CCCN(CC2CCCCC2)C1)[C@H]1CCCN1C(=O)[C@@H]1CCCN1C(=O)CC(c1ccccc1)(c1ccccc1)c1ccccc1 | 0.00025 | 0.014 | 0.0023 | 0.15 | 0.00082 | 9 | 580 |  |  |  |
| CN1[C@@H]2CC[C@H]1C[C@@H](OC(=O)C(CO)c1ccccc1)C2 (some centres not stated) [ATROPINE] |  |  |  |  |  |  |  | 0.016 | 0.0043 | 0.0052 |
| O=C(CCNC(=O)CC(c1ccccc1)(c1ccccc1)c1ccccc1)NCCC(=O)NC[C@H]1CCCN(CC2CCCCC2)C1 | 0.00076 | 0.036 | 0.031 | 0.03 | 0.044 | 41 | 40 |  |  |  |
| O=C(CCCNC(=O)CC(c1ccccc1)(c1ccccc1)c1ccccc1)NCCC(=O)NCC1CCCN(CC2CCCCC2)C1 (configuration not stated) | 0.0021 | 0.077 | 0.06 | 0.2 | 0.017 | 29 | 95 |  |  |  |
| O=C(CNC(=O)[C@@H]1CCCN1C(=O)CC(c1ccccc1)(c1ccccc1)c1ccccc1)NC[C@H]1CCCN(CC2CCCCC2)C1 | 0.0022 | 0.15 | 0.043 | 2 | 0.013 | 19 | 890 |  |  |  |

— ChEMBL document CHEMBL1135983, “Cyclohexylmethylpiperidinyltriphenylpropioamide: a selective muscarinic M(3) antagonist discriminating against the other receptor subtypes” (J Med Chem, 2002)
